Measurements from ChEMBL document CHEMBL3997766, “Synthesis and pre-clinical studies of new amino-acid ester thiazolide prodrugs” (Eur J Med Chem, 2017).

Assays:
Type in all cases: ADME, organism-based
Settings in all cases: in vivo
[1] = tested on: Rattus norvegicus; experiment: Cmax in Sprague-Dawley rat assessed as RM-4848-glucuronide level at 6 mg/kg, iv administered as single dose; design: dose 6 mg/kg, route intravenous
Outline: (§1)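 Rats in groups of three received one compound as a single oral dose (30 mg/kg) or a single intravenous injection (6 mg/kg), with four compounds studied separately. Serial blood samples were drawn at 5, 10, 15 and 30 min and at 1, 2, 4, 8, 23 and 24 h post-dose. Plasma parent drug and metabolites were quantified and PK parameters were derived.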

[2] = tested on: Rattus norvegicus; experiment: Cmax in Sprague-Dawley rat assessed as RM-4848-glucuronide level in plasma at 30 mg/kg, po administered as single dose; design: dose 30 mg/kg, route oral; outline: as §1
[3] = tested on: Rattus norvegicus; experiment: Elimination half life in Sprague-Dawley rat assessed as RM-4848 level in plasma at 6.4 mg/kg, iv
[4] = tested on: Rattus norvegicus; experiment: Drug metabolism in Sprague-Dawley rat assessed as RM-4848-glucuronide formation at 6.4 mg/kg, iv measured at 0.25 to 1 hrs post dose
[5] = tested on: Rattus norvegicus; experiment: Oral bioavailability in Sprague-Dawley rat assessed as RM-4848 level in plasma at 30 mg/kg administered as single dose
Outline: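 Groups of three rats received a single oral dose (30 mg/kg) or intravenous dose (6 mg/kg), with serial blood sampling from 5 min to 24 h. Absolute bioavailability came from the AUC after oral versus intravenous dosing, with the AUC corrected for dose to 30 mg/kg.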

[6] = tested on: Plasma; experiment: Drug metabolism in Sprague-Dawley rat assessed as RM-4848 formation in plasma at 30 mg/kg, po measured at 0.25 to 0.5 post dose; outline: as §1
[7] = tested on: Rattus norvegicus; experiment: AUC (0 to t) in Sprague-Dawley rat assessed as RM-4848-glucuronide level at 6 mg/kg, iv administered as single dose; outline: as §1
[8] = tested on: Rattus norvegicus; experiment: Elimination half life in Sprague-Dawley rat assessed as RM-4848-glucuronide level at 6.4 mg/kg, iv
[9] = tested on: Rattus norvegicus; experiment: AUC (0 to t) in Sprague-Dawley rat assessed as RM-4848 level in plasma at 6 mg/kg, iv administered as single dose; outline: as §1
[10] = tested on: Rattus norvegicus; experiment: Tmax in Sprague-Dawley rat assessed as RM-4848-glucuronide formation at 6.4 mg/kg, iv
Outline: (§2)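 Rats in groups of three got a single oral dose (30 mg/kg) or a single intravenous injection (6 mg/kg). Serial blood samples were taken at 5, 10, 15 and 30 min and at 1, 2, 4, 8, 23 and 24 h post-dose for plasma drug and glucuronide levels. Bioavailability came from oral versus intravenous AUC after dose correction to 30 mg/kg.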

[11] = tested on: Plasma; experiment: Drug metabolism in Sprague-Dawley rat assessed as RM4848-glucuronide formation in plasma at 30 mg/kg, po measured at 0.25 to 0.5 post dose; outline: as §1
[12] = tested on: Rattus norvegicus; experiment: Elimination half life in Sprague-Dawley rat assessed as RM-4848-glucuronide level at 30 mg/kg, po administered as single dose; outline: as §1
[13] = tested on: Rattus norvegicus; experiment: Cmax in Sprague-Dawley rat assessed as RM-4848 level in plasma at 30 mg/kg, po administered as single dose; design: dose 30 mg/kg, route oral; outline: as §1
[14] = tested on: Rattus norvegicus; experiment: AUC (0 to t) in Sprague-Dawley rat assessed as RM-4848 level in plasma at 30 mg/kg, po administered as single dose; outline: as §1
[15] = tested on: Plasma; experiment: Drug metabolism in Sprague-Dawley rat assessed as RM-4848 formation in plasma at 6.4 mg/kg, iv measured at 1 to 4 hrs post dose
[16] = tested on: Rattus norvegicus; experiment: Cmax in Sprague-Dawley rat assessed as RM-4848 level in plasma at 6 mg/kg, iv administered as single dose; design: dose 6 mg/kg, route intravenous; outline: as §1
[17] = tested on: Rattus norvegicus; experiment: Tmax in Sprague-Dawley rat assessed as RM-4848-glucuronide level in plasma at 30 mg/kg, po administered as single dose; outline: as §2
[18] = tested on: Rattus norvegicus; experiment: Elimination half life in Sprague-Dawley rat assessed as RM-4848 level in plasma at 30 mg/kg, po administered as single dose; outline: as §1
[19] = tested on: Plasma; experiment: Drug metabolism in Sprague-Dawley rat assessed as RM-4848-glucuronide formation in plasma at 6 mg/kg, iv administered as single dose; outline: as §1
[20] = tested on: Rattus norvegicus; experiment: AUC (0 to t) in Sprague-Dawley rat assessed as RM-4848-glucuronide level in plasma at 30 mg/kg, po administered as single dose; outline: as §1
[21] = tested on: Rattus norvegicus; experiment: Tmax in Sprague-Dawley rat assessed as RM-4848-glucuronide level in plasma at 6.2 mg/kg, iv; outline: as §2
[22] = tested on: Plasma; experiment: Drug metabolism in Sprague-Dawley rat assessed as RM-4848-glucuronide formation in plasma at 6.2 mg/kg, iv at 0.083 hrs post dose
[23] = tested on: Plasma; experiment: Drug metabolism in Sprague-Dawley rat assessed as RM-4848 formation in plasma at 30 mg/kg, po administered as single dose measured at 0.083 to 4 hrs post dose; outline: as §1
[24] = tested on: Plasma; experiment: Drug metabolism in Sprague-Dawley rat assessed as RM-4848-glucuronide formation in plasma at 30 mg/kg, po administered as single dose; outline: as §1
[25] = tested on: Rattus norvegicus; experiment: Tmax in Sprague-Dawley rat assessed as RM4848-glucuronide level in plasma at 30 mg/kg, po administered as single dose; outline: as §2
[26] = tested on: Rattus norvegicus; experiment: Elimination half life in Sprague-Dawley rat assessed as RM-4848 level in plasma at 6.2 mg/kg, iv
[27] = tested on: Rattus norvegicus; experiment: Elimination half life in Sprague-Dawley rat assessed as RM-4848-glucuronide level at 6.2 mg/kg, iv
[28] = tested on: Rattus norvegicus; experiment: Tmax in Sprague-Dawley rat assessed as RM-4848 level in plasma at 6.2 mg/kg, iv; outline: as §2

Row | SMILES | Cmax [1] [ng/mL] | Cmax [2] [ng/mL] | F [5] [%] | AUCt [7] [ng·h/mL] | AUCt [9] [ng·h/mL] | beta t1/2 [12] [min] | Cmax [13] [ng/mL] | AUCt [14] [ng·h/mL] | Cmax [16] [ng/mL] | beta t1/2 [18] [min] | AUCt [20] [ng·h/mL] | other results
1 | CC(=O)Oc1ccccc1C(=O)Nc1ncc(Cl)s1 | 17300 | 2080 | 1 | 19400 | 3480 | 368 | 101 | 130 | 9980 | 180 | 10040 | beta t1/2 [3]: 40.2 min; Drug metabolism [4]: Metabolite_Detected; Drug metabolism [6]: Metabolite_Detected; beta t1/2 [8]: 150 to 192 min; Tmax [10]: 15 to 60 min; Drug metabolism [11]: Metabolite_Detected; Drug metabolism [15]: Metabolite_Detected; Tmax [17]: 15 to 30 min; Drug metabolism [19]: Metabolite_Detected
2 | CC(C)(C)[C@H](N)C(=O)Oc1ccccc1C(=O)Nc1ncc(Cl)s1.Cl | 5570 | 7290 | 23 | 7610 | 631 | 206 | 622 | 715 | 2650 | 84 to 156 | 19400 | Tmax [21]: 15 to 30 min; Drug metabolism [22]: Metabolite_Detected; Drug metabolism [23]: Metabolite_Detected; Drug metabolism [24]: Metabolite_Detected; Tmax [25]: 30 min; beta t1/2 [26]: 54.6 min; beta t1/2 [27]: 189 min; Tmax [28]: 4.98 min
